Measured values as given in ChEMBL document CHEMBL5252539, “In vitro biological evaluation of new antimycobacterial salicylanilide-tuftsin conjugates” (Eur J Med Chem, 2017).
In brackets after ≈: the same amount, converted by molar mass. Activity calls are given as the source filed them. No cut-off for these calls is given here. *1 amine or outer side, *2 acyl side, *3 side chain or, on linkers, in order; H or OH if unused. Where a SMILES comes first, the peptide text is derived from it. [ ]: non-standard residue; d: D form. The star is where a group is joined. X4 = O=C(Nc1ccc(C(F)(F)F)cc1)c1cc(/C=N\OCC(=O)*)ccc1O; X2 = C/C(=N\OCC(=O)*)c1ccc(NC(=O)c2cc(Br)ccc2O)cc1; X1 = C/C(=N\OCC(=O)[*:2])c1ccc(N[*:1])cc1; Benzoyl(5-Br-2-OH) = O=C(c1cc(Br)ccc1O)*; X3 = O=C(c1cc(Cl)ccc1O)*; Butyryl = CCCC(=O)*

Legend:
[1] = Stability in rat liver lysosomal homogenate assessed as drug degradation at 50 uM and measured upto 24 hrs by HPLC-MS analysis; assay type: ADME, subcellular, Lysosome; conditions: tissue homogenate
Method in brief: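 Conjugates incubated in rat liver lysosomal homogenate. Reaction mixtures sampled at 5 min, 1 h, 2 h, 4 h, 8 h and 24 h and analysed by HPLC-MS (chromatograms and mass spectra) to identify intact conjugate, fragments and cleavage sites.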

[2] = tested on: Mycobacterium tuberculosis; test: […] antimycobacterial activity against Mycobacterium tuberculosis H37Rv ATCC 27294 infected in human MONO-MAC-6 cells assessed as reduction in colony forming unit at 250 uM for 6 days by colony counting based analysis; assay type: functional, organism-based; conditions: time 6.0 day
Method in brief: (§1)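 MonoMac6 monolayers infected with H37Rv, then treated with compound at 125 or 250 µM for 3 days. Treatment repeated with fresh compound solution for another 3 days. Intracellular bacteria quantified as CFU against untreated infected cells.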

[3] = tested on: Mycobacteroides abscessus; test: Antimycobacterial activity against Mycobacterium abscessus ATCC 19977 assessed as reduction in bacterial growth after 7 days by serial dilution method; assay type: functional; conditions: ATCC 19977, 168 h, time 7 day
Method in brief: (§2)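 MIC determined in Sula semisynthetic medium, pH 6.5, 1 week incubation. Growth inhibition confirmed by plating on Löwenstein-Jensen solid medium and counting CFU. Bacteria inoculated without drug served as growth control.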

[4] = tested on: Mycobacterium tuberculosis; test: […] antimycobacterial activity against Mycobacterium tuberculosis H37Rv ATCC 27294 infected in human MONO-MAC-6 cells assessed as reduction in colony forming unit at 125 uM for 6 days by colony counting based analysis; assay type: functional, organism-based; conditions: time 6.0 day; method in brief: as §1
[5] = tested on: Mycobacteroides abscessus; test: Antimycobacterial activity against Mycobacterium abscessus ATCC 19977 assessed as reduction in colony forming unit after 7 days by serial dilution method; assay type: functional, organism-based; conditions: time 7.0 day; method in brief: as §2
HepG2 = test: Cytostatic activity against human HepG2 cells assessed as reduction in cell viability incubated for 24 hrs by MTT assay; assay type: functional, cell-based; conditions: HepG2, 24 h
Method in brief: (§3)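 MTT viability assay after 24 h exposure of MonoMac6 human monocytic cells or HepG2 human hepatocellular carcinoma cells. Top concentration 200 μM. IC50 taken from dose-response curves as the concentration reducing viability to 50% of maximal.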

[6] = tested on: Mycobacterium tuberculosis; test: Antimycobacterial activity against Mycobacterium tuberculosis H37Rv ATCC 27294 assessed as reduction in colony forming unit after 28 days by serial dilution method; assay type: functional, organism-based; conditions: time 28.0 day
Method in brief: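 After the 4-week MIC incubation in Sula semisynthetic medium (pH 6.5), growth inhibition confirmed by plating on Löwenstein-Jensen solid medium and counting colony forming units.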

MONO-MAC-6 = test: Cytostatic activity against human MONO-MAC-6 cells assessed as reduction in cell viability incubated for 24 hrs by MTT assay; assay type: functional, cell-based; conditions: MONO-MAC-6, 24 h; method in brief: as §3
[7] = tested on: Mycobacterium tuberculosis; test: Antimycobacterial activity against Mycobacterium tuberculosis H37Rv ATCC 27294 assessed as reduction in bacterial growth after 28 days by serial dilution method; assay type: functional; conditions: H37Rv ATCC 27294, 672 h, time 28 day
Method in brief: (§4)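 Broth MIC in Sula semisynthetic medium, pH 6.5; 4-week incubation, with 21-day values […] where indicated. Drug-free inoculated bacteria served as growth control. MIC also expressed as drug content (µg/mL) = MIC (µM) × average SAL molar mass × number of SAL per conjugate / 1000.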

[8] = Selectivity index, ratio of IC50 for cytostatic activity against human MONO-MAC-6 cells to MIC for antimycobacterial activity against Mycobacterium tuberculosis H37Rv ATCC 27294; assay type: toxicity, cell-based; conditions: read-out: Selectivity Index
Method in brief: (§5)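 MTT assay on MonoMac6 or HepG2 cells after 24 h exposure, top concentration 200 µM. SI = IC50 (µM)/MIC (µM) against H37Rv from the 4-week Sula medium assay.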

[9] = Selectivity index, ratio of IC50 for cytostatic activity against human HepG2 cells to MIC for antimycobacterial activity against Mycobacterium tuberculosis H37Rv ATCC 27294; assay type: toxicity, cell-based; conditions: read-out: Selectivity Index; method in brief: as §5
[10] = Retention time of the compound by RP-HPLC analysis; assay type: physicochemical
Method in brief: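 Analytical RP-HPLC on a C18 column (5 μm, 100 Å, 4.6 × 150 mm). Eluent A 0.1% TFA in water, eluent B 0.1% TFA in acetonitrile-water 80:20. Gradient 0% B for 5 min, to 60% B at 15 min, to 100% B at 25 min. Flow 1 mL/min, detection at 220 nm.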

[11] = tested on: Mycobacterium tuberculosis; test: Antimycobacterial activity against Mycobacterium tuberculosis H37Rv ATCC 27294 assessed as reduction in bacterial growth after 21 days by serial dilution method; assay type: functional; conditions: H37Rv ATCC 27294, 504 h, time 21 day; method in brief: as §4

Structure (SMILES) | Stability [1] | Activity [2] | MIC [3] [µM] | Activity [4] | Activity [5] | IC50 (HepG2) [µM] | Activity [6] | IC50 (MONO-MAC-6) [µM] | MIC [7] [µM] | selectivity ratio [8] | selectivity ratio [9] | Retention_time [10] [min] | MIC [11] [µM]
C/C(=N\OCC(=O)N[C@H](C(=O)N[C@@H](CCCCN)C(=O)N1CCC[C@H]1C(=O)N[C@@H](CCCCN)C(=O)NCC(=O)O)[C@@H](C)O)c1ccc(NC(=O)c2cc(Br)ccc2O)cc1 ({Benzoyl(5-Br-2-OH)}-[X1]TKPKG-OH) | Unstable | Active | 218 (≈ 200 µg/mL) | Active | Active | 191 | Active | > 200 | 65.3 (≈ 60 µg/mL) | > 3.1 | 2.9 | – | –
CCCC(=O)NCCCC[C@H](NC(=O)[C@@H]1CCCN1C(=O)[C@H](CCCCN)NC(=O)[C@@H](NC(=O)CO/N=C(\C)c1ccc(NC(=O)c2cc(Br)ccc2O)cc1)[C@@H](C)O)C(=O)NCC(=O)N[C@H](C(=O)N[C@@H](CCCCN)C(=O)N1CCC[C@H]1C(=O)N[C@@H](CCCCN)C(=O)NCC(=O)N[C@H](C(=O)N[C@@H](CCCCN)C(=O)N1CCC[C@H]1C(=O)N[C@@H](CCCCN)C(=O)NCC(=O)N[C@H](C(=O)N[C@@H](CCCCN)C(=O)N1CCC[C@H]1C(=O)N[C@@H](CCCCN)C(=O)NCC(N)=O)[C@@H](C)O)[C@@H](C)O)[C@@H](C)O ({Benzoyl(5-Br-2-OH)}-[X1]TKPK(Butyryl)GTKPKGTKPKGTKPKG-NH2) | – | Active | 79.3 (≈ 200 µg/mL) | Active | Active | 81.6 | Active | > 200 | 63.4 (≈ 160 µg/mL) | > 3.2 | 1.3 | 14.7 | –
C/C(=N\OCC(=O)NCCCC[C@H](NC(=O)[C@@H]1CCCN1C(=O)[C@H](CCCCN)NC(=O)[C@@H](NC(=O)CO/N=C(\C)c1ccc(NC(=O)c2cc(Br)ccc2O)cc1)[C@@H](C)O)C(=O)NCC(=O)N[C@H](C(=O)N[C@@H](CCCCN)C(=O)N1CCC[C@H]1C(=O)N[C@@H](CCCCN)C(=O)NCC(=O)N[C@H](C(=O)N[C@@H](CCCCN)C(=O)N1CCC[C@H]1C(=O)N[C@@H](CCCCN)C(=O)NCC(=O)N[C@H](C(=O)N[C@@H](CCCCN)C(=O)N1CCC[C@H]1C(=O)N[C@@H](CCCCN)C(=O)NCC(N)=O)[C@@H](C)O)[C@@H](C)O)[C@@H](C)O)c1ccc(NC(=O)c2cc(Br)ccc2O)cc1 ({Benzoyl(5-Br-2-OH)}-[X1]TKPK(X2)GTKPKGTKPKGTKPKG-NH2) | Unstable | Active | 70.4 (≈ 200 µg/mL) | inactive | Active | 79.7 | Active | 39.1 | 42.2 (≈ 120 µg/mL) | 0.9 | 1.9 | 16.3 | –
C/C(=N\OCC(=O)N[C@H](C(=O)N[C@@H](CCCCN)C(=O)N1CCC[C@H]1C(=O)N1CCC[C@H]1C(=O)N[C@@H](CCCNC(=N)N)C(=O)O)[C@@H](C)O)c1ccc(NC(=O)c2cc(Br)ccc2O)cc1 | Unstable | – | – | – | – | > 200 | – | > 200 | – | > 9.9 | > 9.9 | – | –
C/C(=N\OCC(=O)NCC(=O)O)c1ccc(NC(=O)c2cc(Br)ccc2O)cc1 | – | Active | – | Active | Active | > 200 | Active | > 200 | – | > 0.9 | > 0.9 | – | 215 (≈ 100 µg/mL)
C/C(=N\OCC(=O)N[C@H](C(=O)N[C@@H](CCCCN)C(=O)N1CCC[C@H]1C(=O)N[C@@H](CCCNC(=N)N)C(=O)O)[C@@H](C)O)c1ccc(NC(=O)c2cc(Br)ccc2O)cc1 ({Benzoyl(5-Br-2-OH)}-[X1]TKPR-OH) | Unstable | Active | 225 (≈ 200 µg/mL) | Active | Active | > 200 | Active | > 200 | 45 (≈ 40 µg/mL) | > 4.4 | > 4.4 | – | –
C/C(=N\OCC(=O)N[C@H](C(=O)N[C@@H](CCCCN)C(=O)N1CCC[C@H]1C(=O)N[C@@H](CCCCN)C(=O)NCC(=O)N[C@H](C(=O)N[C@@H](CCCCN)C(=O)N1CCC[C@H]1C(=O)N[C@@H](CCCCN)C(=O)NCC(=O)N[C@H](C(=O)N[C@@H](CCCCN)C(=O)N1CCC[C@H]1C(=O)N[C@@H](CCCCN)C(=O)NCC(=O)N[C@H](C(=O)N[C@@H](CCCCN)C(=O)N1CCC[C@H]1C(=O)N[C@@H](CCCCN)C(=O)NCC(N)=O)[C@@H](C)O)[C@@H](C)O)[C@@H](C)O)[C@@H](C)O)c1ccc(NC(=O)c2cc(Cl)ccc2O)cc1 (X3-[X1]TKPKGTKPKGTKPKGTKPKG-NH2) | – | Active | 41.5 (≈ 99.9 µg/mL) | Active | Active | > 200 | Active | > 200 | 83 (≈ 200 µg/mL) | > 2.4 | > 2.4 | – | –
C[C@@H](O)[C@H](NC(=O)CNC(=O)[C@H](CCCCN)NC(=O)[C@@H]1CCCN1C(=O)[C@H](CCCCN)NC(=O)[C@@H](NC(=O)CNC(=O)[C@H](CCCCN)NC(=O)[C@@H]1CCCN1C(=O)[C@H](CCCCN)NC(=O)[C@@H](NC(=O)CNC(=O)[C@H](CCCCN)NC(=O)[C@@H]1CCCN1C(=O)[C@H](CCCCN)NC(=O)[C@@H](NC(=O)CO/N=C\c1ccc(O)c(C(=O)Nc2ccc(C(F)(F)F)cc2)c1)[C@@H](C)O)[C@@H](C)O)[C@@H](C)O)C(=O)N[C@@H](CCCCN)C(=O)N1CCC[C@H]1C(=O)N[C@@H](CCCCN)C(=O)NCC(N)=O (X4-TKPKGTKPKGTKPKGTKPKG-NH2) | – | Active | 41.2 (≈ 100 µg/mL) | Active | Active | > 200 | Active | > 200 | – | > 2.4 | > 2.4 | – | 82.4 (≈ 200 µg/mL)
C/C(=N\OCC(=O)N[C@H](C(=O)O)[C@@H](C)O)c1ccc(NC(=O)c2cc(Br)ccc2O)cc1 | – | Active | – | Active | Active | > 200 | Active | > 200 | – | > 0.5 | > 0.5 | – | 394 (≈ 200 µg/mL)
C/C(=N\OCC(=O)N[C@H](C(=O)N[C@@H](CCCCN)C(=O)N1CCC[C@H]1C(=O)N[C@@H](CCCCN)C(=O)NCC(=O)N[C@H](C(=O)N[C@@H](CCCCN)C(=O)N1CCC[C@H]1C(=O)N[C@@H](CCCCN)C(=O)NCC(N)=O)[C@@H](C)O)[C@@H](C)O)c1ccc(NC(=O)c2cc(Br)ccc2O)cc1 ({Benzoyl(5-Br-2-OH)}-[X1]TKPKGTKPKG-NH2) | Unstable | Active | 56 (≈ 80.1 µg/mL) | Active | Active | > 200 | Active | > 200 | 175 (≈ 250 µg/mL) | > 1.1 | > 1.1 | 14.9 | –
C/C(=N\OCC(=O)NCC(=O)N[C@@H](Cc1ccccc1)C(=O)N[C@@H](CC(C)C)C(=O)NCC(=O)N[C@H](C(=O)N[C@@H](CCCCN)C(=O)N1CCC[C@H]1C(=O)N[C@@H](CCCCN)C(=O)NCC(N)=O)[C@@H](C)O)c1ccc(NC(=O)c2cc(Br)ccc2O)cc1 ({Benzoyl(5-Br-2-OH)}-[X1]GFLGTKPKG-NH2) | Unstable | Active | 155 (≈ 200 µg/mL) | Active | Active | 163 | Active | > 200 | 31 (≈ 40.1 µg/mL) | > 6.5 | 5.3 | – | –
